Assay results from ChEMBL document CHEMBL3588853, “Synthesis, biological evaluation, and molecular docking studies of novel 1-benzene acyl-2-(1-methylindol-3-yl)-benzimidazole derivatives as potential tubulin polymerization inhibitors” (Eur J Med Chem, 2015).

Experiments:
Tubulin (Bos taurus) = Tubulin (Bos taurus) (UniProt Q6B856+Q862F3); settings: at 5 µM
Tubulin = Tubulin (Bos taurus, UniProt Q6B856+Q862F3); test: Inhibition of bovine brain tubulin polymerization extent after 20 mins by turbidimetrically
A549 = test: Growth inhibition of human A549 cells assessed as inhibition of cell proliferation after 24 hrs by MTT assay; format: functional; settings: A549, 24 h
Procedure, shortened: (§1)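 Cells seeded at (1–5) × 10^3 per well and grown 12 h at 37 °C. Compounds added at increasing concentrations in medium with 10% FBS for 24 h. MTT dye then added, followed by 3–4 h at 37 °C. Medium discarded, formazan dissolved in DMSO and plate read. GI50 calculated relative to DMSO-treated control wells.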

HepG2 = test: Growth inhibition of human HepG2 cells assessed as inhibition of cell proliferation after 24 hrs by MTT assay; format: functional; settings: HepG2, 24 h
Procedure, shortened: as §1

MCF7 = test: Growth inhibition of human MCF7 cells assessed as inhibition of cell proliferation after 24 hrs by MTT assay; format: functional; settings: MCF7, 24 h
Procedure, shortened: as §1

Sequence of Tubulin (Q6B856 whole entry): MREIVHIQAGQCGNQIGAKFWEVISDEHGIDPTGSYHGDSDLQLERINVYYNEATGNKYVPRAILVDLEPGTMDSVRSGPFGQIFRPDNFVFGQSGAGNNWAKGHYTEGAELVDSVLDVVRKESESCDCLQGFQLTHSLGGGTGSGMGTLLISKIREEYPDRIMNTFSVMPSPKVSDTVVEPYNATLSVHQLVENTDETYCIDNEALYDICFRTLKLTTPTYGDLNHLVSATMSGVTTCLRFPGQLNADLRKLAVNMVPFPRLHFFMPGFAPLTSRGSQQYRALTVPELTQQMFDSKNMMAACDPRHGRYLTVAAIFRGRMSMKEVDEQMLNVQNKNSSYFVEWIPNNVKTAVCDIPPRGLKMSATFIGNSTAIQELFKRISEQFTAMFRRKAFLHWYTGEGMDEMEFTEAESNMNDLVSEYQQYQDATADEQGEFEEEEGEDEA
Sequence of Tubulin (Q862F3 whole entry): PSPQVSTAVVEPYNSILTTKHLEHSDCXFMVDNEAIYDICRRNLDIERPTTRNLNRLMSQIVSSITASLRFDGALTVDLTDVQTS

## COc1ccc2c(c1)c(-c1nc3ccccc3n1C(=O)c1ccccc1Br)cn2C
Tubulin (Bos taurus)
  inhibition: 55%
Tubulin
  IC50: 32.3 µM
A549
  GI50: 29.5 µM
HepG2
  GI50: 54.2 µM
MCF7
  GI50: 55.8 µM

## COc1cccc(C(=O)n2c(-c3cn(C)c4ccc(OC)cc34)nc3ccccc32)c1
Tubulin (Bos taurus)
  inhibition: 84%
Tubulin
  IC50: 3.3 µM
A549
  GI50: 4.6 µM
HepG2
  GI50: 11.7 µM
MCF7
  GI50: 14.6 µM

## COc1ccc2c(c1)c(-c1nc3ccccc3n1C(=O)c1cccc(Br)c1)cn2C
Tubulin (Bos taurus)
  inhibition: 57%
Tubulin
  IC50: 29.2 µM
A549
  GI50: 24.8 µM
HepG2
  GI50: 51.3 µM
MCF7
  GI50: 52.7 µM

## COc1ccc(C(=O)n2c(-c3cn(C)c4ccc(OC)cc34)nc3ccccc32)cc1
Tubulin (Bos taurus)
  inhibition: 82%
Tubulin
  IC50: 3.5 µM
A549
  GI50: 4.9 µM
HepG2
  GI50: 12.8 µM
MCF7
  GI50: 14.8 µM

## COc1ccc(C(=O)n2c(-c3cn(C)c4ccccc34)nc3ccccc32)cc1OC
Tubulin (Bos taurus)
  inhibition: 87%
Tubulin
  IC50: 2.1 µM
A549
  GI50: 3.1 µM
HepG2
  GI50: 8.4 µM
MCF7
  GI50: 10.2 µM

## COc1cc2c(c(OC)c1OC)-c1ccc(OC)c(=O)cc1[C@@H](NC(C)=O)CC2 [COLCHICINE]
A549
  GI50: 4.4 µM
HepG2
  GI50: 10.5 µM
MCF7
  GI50: 13.5 µM

## COc1ccc2c(c1)c(-c1nc3ccccc3n1C(=O)c1ccccc1)cn2C
Tubulin (Bos taurus)
  inhibition: 64%
Tubulin
  IC50: 19.6 µM
A549
  GI50: 16.7 µM
HepG2
  GI50: 37.9 µM
MCF7
  GI50: 38.4 µM

## Cn1cc(-c2nc3ccccc3n2C(=O)c2cccc(Br)c2)c2cc(Br)ccc21
Tubulin (Bos taurus)
  inhibition: 51%
Tubulin
  IC50: 39.7 µM
A549
  GI50: 38.5 µM
HepG2
  GI50: 67.3 µM
MCF7
  GI50: 68.2 µM

## COc1ccc(C(=O)n2c(-c3cn(C)c4ccc(Br)cc34)nc3ccccc32)cc1OC
Tubulin (Bos taurus)
  inhibition: 85%
Tubulin
  IC50: 2.4 µM
A549
  GI50: 3.4 µM
HepG2
  GI50: 9.7 µM
MCF7
  GI50: 11.3 µM

## COc1ccc(C(=O)n2c(-c3cn(C)c4ccc(Br)cc34)nc3ccccc32)cc1
Tubulin (Bos taurus)
  inhibition: 75%
Tubulin
  IC50: 6.3 µM
A549
  GI50: 11.3 µM
HepG2
  GI50: 18.9 µM
MCF7
  GI50: 19.2 µM

## Cn1cc(-c2nc3ccccc3n2C(=O)c2ccccc2)c2ccccc21
Tubulin (Bos taurus)
  inhibition: 61%
Tubulin
  IC50: 23.8 µM
A549
  GI50: 19.6 µM
HepG2
  GI50: 42.3 µM
MCF7
  GI50: 43.7 µM

## COc1ccc(/C=C\c2cc(OC)c(OC)c(OC)c2)cc1O [COMBRETASTATIN A4]
Tubulin (Bos taurus)
  inhibition: 93%
A549
  GI50: 2.8 µM
HepG2
  GI50: 7.4 µM
MCF7
  GI50: 9.4 µM

## Cn1cc(-c2nc3ccccc3n2C(=O)c2cccc(Br)c2)c2ccccc21
Tubulin (Bos taurus)
  inhibition: 52%
Tubulin
  IC50: 35.2 µM
A549
  GI50: 34.2 µM
HepG2
  GI50: 61.4 µM
MCF7
  GI50: 63.4 µM
